# Screens (PubChem BioAssay)
# In the library only some 2.5% were active in any assay of this set; here they are far more common.
# INS promoter inh = TRM-6 insulin promoter activity inhibition; inhibition, % at 2 µM; hit rate 0.9% among 130,000; TRM-6 cells (human fetal islet line), insulin promoter-eGFP reporter, imaging; reporter expression induced with tamoxifen;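 active = inhibition above the mean plus 3 SD, with well images judged a real hit on visual review, cut at about 60% in these data, passing the limit was not always enough; inconclusive = inhibition over the cutoff but images rejected on review; inactive = inhibition not above the cutoff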
# NPY Y1 blocker = antagonists of human neuropeptide Y receptor Y1; HEK293-CNG Y1 cells, membrane potential fluorescence; NPY at EC95, then isoproterenol; inhibition, % at 3.6 µM; hit rate 1% among 200,000; AID 1040;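 active = inhibition above the campaign mean inhibition of all tested compounds plus 3 SD, cut at about 20% in these data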
#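 Benchmarks – high control isoproterenol alone, low control NPY with isoproterenol · Material – HEK293 Y1/CNG channel cell line · Times – dye 3 h, compound 60 min room temperature, stimulation 45 min · Probe or stimulus – NPY (25 nM), isoproterenol (1 µM), Ro 20-1724 (25 µM) · Evaluation – % inhibition of NPY effect · Signal – fluorescence, membrane potential probe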
# NPY2 pot ag = human NPY-Y2 potentiation or agonism, primary screen; P49146; cells expressing NPY-Y2, potentiator/agonist read-out; activation, % at 3.6 µM; hit rate 0.45% among 220,000; in the data active = activation above about 27%;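 also: cells stimulated with NPY near EC25 plus isoproterenol at EC100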
# Target sequence (P49146 whole entry, looked up): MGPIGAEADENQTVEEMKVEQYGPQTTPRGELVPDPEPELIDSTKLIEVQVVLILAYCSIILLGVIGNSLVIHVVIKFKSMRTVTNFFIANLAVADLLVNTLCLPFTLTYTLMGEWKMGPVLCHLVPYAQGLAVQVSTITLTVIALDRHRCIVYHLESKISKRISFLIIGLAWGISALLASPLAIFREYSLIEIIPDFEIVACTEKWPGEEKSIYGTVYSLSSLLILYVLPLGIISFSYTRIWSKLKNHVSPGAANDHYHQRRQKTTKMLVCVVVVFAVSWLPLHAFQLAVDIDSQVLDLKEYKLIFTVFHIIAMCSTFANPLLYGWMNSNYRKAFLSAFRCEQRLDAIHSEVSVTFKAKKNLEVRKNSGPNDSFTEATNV
# NPY-Y2 antag = antagonists of human neuropeptide Y receptor Y2; P49146; NPY-Y2 expressing cells, antagonist mode; inhibition, % at 2.7 µM; hit rate 0.99% among 140,000; AID 793; in the data active = inhibition above about 17%
# NPY-Y1 PAM-ag = potentiates or activates human NPY-Y1 receptor; hit rate 0.37% among 220,000; P25929; activation, % at 3.6 µM; NPY-Y1 expressing cells, potentiator/agonist activation; AID 1304; in the data active = activation above about 33%, passing the limit was not always enough;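 also: cells stimulated with NPY at EC10 then isoproterenol at EC100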
# Ins promoter up = MIN6 insulin promoter up-regulation; hit rate 0.3% among 190,000; z-score at 5 µM; MIN6 insulin promoter-GFP reporter, high-content imaging; hits give high values; AID 1625;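 active = z-score above 3 at 5 µM with at least 500 cells counted in the well; inconclusive = wells under 500 cells, flagged as cytotoxic or low count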
# NPY-Y2 confirm = human NPY-Y2 potentiation or agonism, confirmation | shares compounds with NPY2 pot ag | hit rate 20% among 450 | cell-based NPY-Y2 potentiator/agonist assay | AID 1539 | activation, % at 3.6 µM; in the data active = activation above about 33%
# NPY-Y1 potentiator = NPY-Y1 potentiation or agonism as NPY-Y2 counter-screen; shares compounds with NPY2 pot ag; Y1 HEK293-CNG cells, membrane potential fluorescence; activation, % at 3.6 µM; hit rate 20% among 450; AID 1651; in the data active = activation above about 45%;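 also: cells stimulated with submaximal NPY then isoproterenol with phosphodiesterase inhibitor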
# NPY-Y1 agonist 2 = human NPY-Y1 agonism as NPY-Y2 potentiator counter-screen | shares compounds with NPY2 pot ag | HEK293 Y1-CNGC, membrane potential fluorescence | activation, % at 3.6 µM | hit rate 37% among 450;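 active = activation above the mean of DMSO-only control wells plus 3 SD, cut at about 18% in these data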;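 also: cells stimulated with 1 µM isoproterenol plus the PDE inhibitor Ro 20-1724; Y1 agonists lower the membrane potential dye signal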
# CNGC inh = blocks CNG channel activity, counter-screen for NPY-Y2 potentiators. shares compounds with NPY2 pot ag. HEK293-CNG parental, isoproterenol cAMP, membrane potential fluorescence. inhibition, % at 3.6 µM. hit rate 32% among 450. AID 1703;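 active = inhibition above the control-well mean plus 3 SD of those wells, cut at about 22% in these data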
# Y2 agonist ctr = counter-screen for NPY-Y2 potentiators: agonists of human NPY-Y2 | shares compounds with NPY2 pot ag | AID 1710 | activation, % at 3.6 µM | hit rate 56% among 450 | HEK293 Y2/CNGC cells, membrane potential fluorescence, agonist mode;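 active = activation above the mean of solvent-only control wells plus 3 SD, cut at about 10% in these data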;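 also: cells stimulated by isoproterenol with no NPY added so direct agonism is tested; agonism lowers probe fluorescence through less cAMP and CNG channel opening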
# A number is an active result; . = inactive; ? = inconclusive; / = no result given.
SMILES,INS promoter inh,NPY Y1 blocker,NPY2 pot ag,NPY-Y2 antag,NPY-Y1 PAM-ag,Ins promoter up,NPY-Y2 confirm,NPY-Y1 potentiator,NPY-Y1 agonist 2,CNGC inh,Y2 agonist ctr
CCC(C)c1ccc2oc(-c3ccc(NC(=O)c4ncn[nH]4)cc3)nc2c1 (configuration not stated),.,.,35.4,.,.,.,.,.,.,.,.
O=C(Cc1n[nH]c(=O)c2ccccc12)OCC(=O)c1ccc2c(c1)OCCO2,/,.,.,.,.,.,/,/,/,/,/
Cc1ccc(C(=O)n2nc(-n3cccc3)c3c(C)cc(C)nc32)cc1,.,.,57,/,.,.,.,.,24,.,18
COc1ccc(CCNC(=O)CCC(=O)Nc2nnc(C(C)C)s2)cc1OC,.,.,.,.,.,.,/,/,/,/,/
CCOC(=O)c1[nH]c2ccc(F)cc2c1NC(=O)CN1CCN(C/C=C/c2ccccc2)CC1,/,.,38,.,.,.,67,90,68,71,53
CC(C)(C)n1nnnc1C(c1cccc(C#N)c1)N1CCCc2ccccc21 (configuration not stated),.,.,27,.,.,.,.,.,.,.,.
Cc1ccc(NC(=O)c2ccccc2NS(=O)(=O)c2ccc(Cl)s2)cc1,.,.,43,.,.,.,.,.,.,.,.
COc1ccccc1-n1c(SCC(N)=O)nnc1-c1ccccc1,.,.,.,.,.,/,/,/,/,/,/
O=C1C(Nc2ccccc2)=C/C(=N/S(=O)(=O)c2cccs2)c2ccccc21,.,.,48,.,.,?,68,74,60,53,67
Cc1cc(C(=O)NNC(=O)Nc2ccc(Cl)cc2)no1,/,/,97.4,/,.,.,.,.,.,.,.
COc1ccc(CCn2nnnc2C(CC(C)C)N2CCC(C(N)=O)CC2)cc1OC (configuration not stated),/,.,.,.,.,/,/,/,/,/,/
CCOc1nc(N=C(N)N)nc2c(C)cccc12,/,.,38,.,.,.,.,.,.,.,.
Cc1ccc(S(=O)(=O)N(C)CC(=O)OCC(=O)N2CCCC2=O)cc1,/,.,50,/,.,.,.,.,.,.,.
S=c1[nH]nc(-c2cccnc2)o1,/,.,.,.,.,.,/,/,/,/,/
Cc1cccc2sc(N(CCN(C)C)C(=O)/C=C/c3cccs3)nc12,/,.,52.9,.,.,.,91.0,112.2,96.8,86.1,100.3
O=C(/C(N=Nc1cccc([N+](=O)[O-])c1)=C(/O)c1ccc(Br)cc1)C(F)(F)F,/,/,41.0,/,.,.,.,.,.,.,19.6
COc1ccc(-c2nc3cnccn3c2Nc2ccc(C)cc2)cc1,/,.,29,.,.,.,47,.,29,27,52
Cc1ccc2c(c1)N=C(c1ccccc1)CC(C(Cl)Cl)=N2,/,/,.,/,.,.,/,/,/,/,/
CCN(C(=O)c1cn(C)c(=O)c2cc(OC)c(OC)cc12)c1cc(C)ccc1C,/,.,.,.,.,.,/,/,/,/,/
O=C(c1ccccc1)c1ccc(OCCOCCN2CCN(Cc3ccccc3)CC2)cc1,/,.,.,/,.,.,/,/,/,/,/
CC(C)c1nnc(NC(=O)CCC(=O)Nc2ccc3cn[nH]c3c2)s1,/,/,39,/,.,.,.,.,.,.,13
N/C(=N\O)c1ccc(N2CCN(c3ncccc3C(F)(F)F)CC2)nc1,/,/,.,/,.,.,/,/,/,/,/
COc1cccc(NC(=O)C2CCC(CNS(=O)(=O)c3cccs3)CC2)c1 (configuration not stated),.,.,.,/,.,/,/,/,/,/,/
Cc1ncccc1C(=O)N1CCCC(C(=O)c2ccc3c4c(cccc24)CC3)C1 (configuration not stated),/,.,72,/,.,.,.,.,.,.,.
Nc1nc(CCl)nc(Nc2ccccc2)n1,.,.,.,/,.,.,/,/,/,/,/
SMILES,INS promoter inh,NPY Y1 blocker,NPY2 pot ag,NPY-Y2 antag,NPY-Y1 PAM-ag,Ins promoter up,NPY-Y2 confirm,NPY-Y1 potentiator,NPY-Y1 agonist 2,CNGC inh,Y2 agonist ctr
Cc1nn(C)c(C)c1CNC(=O)c1nn2c(c1Cl)NC(c1cccs1)CC2C(F)(F)F (configuration not stated),.,.,29,.,.,.,.,.,.,.,.
Cc1c(NC(=S)Nc2cccc(Cl)c2)c(=O)n(-c2ccccc2)n1C,.,.,.,/,.,.,/,/,/,/,/
COc1ccc(OC)c(S(=O)(=O)N2CCC(C(=O)Nc3ccccc3)CC2)c1,/,.,.,/,.,.,/,/,/,/,/
C/C(N)=C(/C#N)C(=O)CSc1nn(-c2ccc(Cl)cc2)c(=S)s1,.,.,35,/,.,.,.,.,.,.,10.0
O=C(Nc1cc(S(=O)(=O)N2CCCCC2)ccc1O)c1ccccc1NS(=O)(=O)c1ccc(F)cc1,.,.,.,.,.,.,/,/,/,/,/
CC1Cc2cc(-c3csc(NC(=O)Cc4cccs4)n3)ccc2N1S(C)(=O)=O (configuration not stated),/,.,44,.,.,.,.,.,.,.,.
Cn1c2c(c(=O)n(C)c1=O)C(C(F)(F)F)(C(F)(F)F)N=C(c1ccc(Cl)cc1)N2,.,.,49,.,.,?,.,.,.,.,.
COCCNC(=O)[C@H](CSCc1ccccc1)N1Cc2ccccc2C1=O,/,/,102.2,/,.,/,.,.,.,.,.
CCCCCNCC(=O)Nc1cccc(C(=O)Nc2cccc(C(F)(F)F)c2)c1,/,.,.,/,.,.,/,/,/,/,/
Cc1nc(CCNC(=O)c2cccs2)cs1,.,.,.,.,.,.,/,/,/,/,/
N=C1CCC(=N)c2c1c(O)c1ccccc1c2O,/,/,41,/,.,.,.,.,23,.,18
FC(F)(F)c1cccc(NC(=S)NNC(=S)Nc2cccc(C(F)(F)F)c2)c1,/,/,54,/,.,.,.,.,46,44,33
Cc1cc(C)c2c(-n3cccc3)nn(C)c2n1,.,.,.,.,.,.,/,/,/,/,/
Cc1ccc(N(C(=O)c2nsc(Cl)c2Cl)C(C(=O)NC2CCCC2)c2ccc(O)cc2)cc1C (configuration not stated),.,.,.,.,.,.,/,/,/,/,/
COc1ccc(C(=O)Cc2nnc(C)s2)cc1,.,.,.,.,.,.,/,/,/,/,/
